The values below come from ChEMBL document CHEMBL4118256, “Second Generation of Mannich Base-Type Derivatives with in Vivo Activity against Trypanosoma cruzi” (J Med Chem, 2018).

Series [1] relates to Trypanosoma cruzi. Description: Antitrypanosomal activity against Trypanosoma cruzi MHOM/Pe/2011/Arequipa DTU 5 trypamastigotes infected in Balb/c mouse assessed as reduction in parasitaemia reactivation at 20 mg/kg, po pretreated once daily for 5 consecutive days starting from day 75 post infection followed by cyclophosphamide-induced immunosuppression on day 100 post infection every 4 days for a maximum of 3 doses measured up to 1 week post immunosuppression by Neubauer chamber method. The series is classed as functional. Details: scale not given: the % may be the effect or the level left. The essentials: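 Female BALB/c mice (8-10 weeks, 20-25 g), groups of six, infected i.p. with 5 x 10^5 bloodstream trypomastigotes in 0.2 mL PBS; oral dosing 20 mg·kg-1 per day for 5 days in 5% DMSO/0.5% HPMC vehicle. After day 100 pi, cyclophosphamide 200 mg·kg-1 i.p. every 4 days, up to three doses. Within 1 week after the last dose, fresh-blood bloodstream trypomastigotes counted in a Neubauer chamber. Reactivation expressed relative to untreated infected controls.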

Series [2] deals with Trypanosoma cruzi. Description: Antitrypanosomal activity against Trypanosoma cruzi MHOM/Pe/2011/Arequipa DTU 5 trypamastigotes infected in Balb/c mouse assessed as reduction in parasitaemia reactivation in muscle tissue at 20 mg/kg, po pretreated once daily for 5 consecutive days starting from day 10 post infection followed by cyclophosphamide-induced immunosuppression on day 100 post infection every 4 days for a maximum of 3 doses measured on day 127 post infection by PCR method. It counts as functional. Details: scale not given: the % may be the effect or the level left.

The subject of series [3] is Mus musculus. Description: Nephrotoxicity in Balb/c mouse infected with Trypanosoma cruzi MHOM/Pe/2011/Arequipa DTU 5 trypamastigotes assessed as decrease in urea level in serum at 20 mg/kg, po once daily for 5 consecutive days starting from day 75 post infection measured on day 81 post infection by biochemical analysis relative to control. The series is classed as toxicity, organism-based. Details: scale not given: the % may be the effect or the level left. The note with it: in vivo.

The subject of series [4] is Mus musculus. Description: Nephrotoxicity in Balb/c mouse infected with Trypanosoma cruzi MHOM/Pe/2011/Arequipa DTU 5 trypamastigotes assessed as decrease in uric acid level in serum at 20 mg/kg, po once daily for 5 consecutive days starting from day 10 post infection measured on day 16 post infection by biochemical analysis relative to control. The series is classed as toxicity, organism-based. Details: scale not given: the % may be the effect or the level left. The note with it: in vivo.

Series [5] has as its system Mus musculus. Description: Nephrotoxicity in Balb/c mouse infected with Trypanosoma cruzi MHOM/Pe/2011/Arequipa DTU 5 trypamastigotes assessed as change in uric acid level in serum at 20 mg/kg, po once daily for 5 consecutive days starting from day 10 post infection measured on day 127 post infection by biochemical analysis relative to control. The series is classed as toxicity, organism-based. The note with it: in vivo.

Series [6] has as its system Mus musculus. Description: Cardiotoxicity in Balb/c mouse infected with Trypanosoma cruzi MHOM/Pe/2011/Arequipa DTU 5 trypamastigotes assessed as change in ratio of creatine kinase in muscle to brain at 20 mg/kg, po once daily for 5 consecutive days starting from day 10 post infection measured on day 127 post infection by biochemical analysis relative to control. The series is classed as toxicity, organism-based. The note with it: in vivo. In outline:
(§1)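 Serum clinical chemistry in Arequipa-infected female BALB/c mice. Oral 20 mg·kg-1 per day for 5 days, started day 10 or day 75 pi. Samples taken at day 16 pi or day 81 pi, and on necropsy day. Markers: CK-MB and LDH (U/L), AST, ALT and alkaline phosphatase (U/L), total bilirubin. Results scored relative to infected untreated controls; uninfected reference n = 15.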

For series [7], the system named is Mus musculus. The series is described as follows: Hepatotoxicity in Balb/c mouse infected with Trypanosoma cruzi MHOM/Pe/2011/Arequipa DTU 5 trypamastigotes assessed as increase in ratio of serum ALT to GPT level at 20 mg/kg, po once daily for 5 consecutive days starting from day 10 post infection measured on day 16 post infection by biochemical analysis relative to control. It counts as toxicity, organism-based. The following applies: in vivo.

The test system of series [8] is Mus musculus. The series is described as follows: Hepatotoxicity in Balb/c mouse infected with Trypanosoma cruzi MHOM/Pe/2011/Arequipa DTU 5 trypamastigotes assessed as increase in total bilirubin level at 20 mg/kg, po once daily for 5 consecutive days starting from day 75 post infection measured on day 127 post infection by biochemical analysis relative to control. The series is classed as toxicity, organism-based. The note with it: in vivo.

Series [9] has as its system Mus musculus. Description: Hepatotoxicity in Balb/c mouse infected with Trypanosoma cruzi MHOM/Pe/2011/Arequipa DTU 5 trypamastigotes assessed as increase in ratio of serum AST to GOT level at […], po once daily for 5 consecutive days starting from day 10 post infection measured on day 16 post infection by biochemical analysis relative to control. The series is classed as toxicity, organism-based. The note with it: in vivo.

Series [10] deals with Mus musculus. The series is described as follows: Hepatotoxicity in Balb/c mouse infected with Trypanosoma cruzi MHOM/Pe/2011/Arequipa DTU 5 trypamastigotes assessed as increase in ratio of serum ALT to GPT level at […], po once daily for 5 consecutive days starting from day 75 post infection measured on day 81 post infection by biochemical analysis relative to control. The series is classed as toxicity, organism-based. The note with it: in vivo.

Series [11] deals with Mus musculus. The series is described as follows: Hepatotoxicity in Balb/c mouse infected with Trypanosoma cruzi MHOM/Pe/2011/Arequipa DTU 5 trypamastigotes assessed as change in total bilirubin level at […], po once daily for 5 consecutive days starting from day 75 post infection measured on day 81 post infection by biochemical analysis relative to control. The note with it: in vivo. The series is classed as toxicity, organism-based. The essentials: as §1

For series [12], the system named is Mus musculus. The series is described as follows: Hepatotoxicity in Balb/c mouse infected with Trypanosoma cruzi MHOM/Pe/2011/Arequipa DTU 5 trypamastigotes assessed as increase in alkaline phosphatase level at […], po once daily for 5 consecutive days starting from day 75 post infection measured on day 81 post infection by biochemical analysis relative to control. The series is classed as toxicity, organism-based. The following applies: in vivo.

Series [13] deals with Trypanosoma cruzi. Description: Antitrypanosomal activity against Trypanosoma cruzi MHOM/Pe/2011/Arequipa DTU 5 trypamastigotes infected in Balb/c mouse assessed as reduction in parasitaemia reactivation in heart tissue at 100 mg/kg, po pretreated once daily for 5 consecutive days starting from day 75 post infection followed by cyclophosphamide-induced immunosuppression on day 100 post infection every 4 days for a maximum of 3 doses measured on day 127 post infection by PCR method. It counts as functional. Details: scale not given: the % may be the effect or the level left. The essentials:
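Necropsy on day 127 pi after oral treatment and cyclophosphamide immunosuppression. Tissue DNA was amplified by PCR targeting the ~300 bp T. cruzi SOD gene, 200 nM each primer, 30 cycles with 55.5 °C annealing. Products run on 2 % agarose; positive organs counted out of six mice.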

Series [14] deals with Trypanosoma cruzi. The series is described as follows: Antitrypanosomal activity against Trypanosoma cruzi MHOM/Pe/2011/Arequipa DTU 5 trypamastigotes infected in Balb/c mouse assessed as reduction in parasitaemia reactivation in muscle tissue at 100 mg/kg, po pretreated once daily for 5 consecutive days starting from day 75 post infection followed by cyclophosphamide-induced immunosuppression on day 100 post infection every 4 days for a maximum of 3 doses measured on day 127 post infection by PCR method. It counts as functional. The arrangement: scale not given: the % may be the effect or the level left.

The subject of series [15] is Mus musculus. The series is described as follows: Cardiotoxicity in Balb/c mouse infected with Trypanosoma cruzi MHOM/Pe/2011/Arequipa DTU 5 trypamastigotes assessed as decrease in ratio of creatine kinase in muscle to brain at 100 mg/kg, po once daily for 5 consecutive days starting from day 75 post infection measured on day 127 post infection by biochemical analysis relative to control. It counts as toxicity, organism-based. Details: scale not given: the % may be the effect or the level left. The note with it: in vivo.

Series [16] concerns Mus musculus. The series is described as follows: Nephrotoxicity in Balb/c mouse infected with Trypanosoma cruzi MHOM/Pe/2011/Arequipa DTU 5 trypamastigotes assessed as increase in urea level in serum at […], po once daily for 5 consecutive days starting from day 75 post infection measured on day 127 post infection by biochemical analysis relative to control. The series is classed as toxicity, organism-based. The following applies: in vivo.

The subject of series [17] is Mus musculus. The series is described as follows: Hepatotoxicity in Balb/c mouse infected with Trypanosoma cruzi MHOM/Pe/2011/Arequipa DTU 5 trypamastigotes assessed as decrease in alkaline phosphatase level at […], po once daily for 5 consecutive days starting from day 75 post infection measured on day 81 post infection by biochemical analysis relative to control. The series is classed as toxicity, organism-based. The arrangement: scale not given: the % may be the effect or the level left. The following applies: in vivo. In outline: as §1

Consider `O=C(Cn1ccnc1[N+](=O)[O-])NCc1ccccc1` [BENZNIDAZOLE], for which the Activity with Trypanosoma cruzi [1] is given as 51%; in the series with Trypanosoma cruzi [2], 33%; in the series with Mus musculus [3], “<= 30%”; in the series with Mus musculus [4], above 40%; with Mus musculus [5] it was below 10%; in the series with Mus musculus [6], below 10%. Also, the Activity was above 40% in the series on Mus musculus [7] and “<= 20%” with Mus musculus [8].

As for `COc1ccc(C(=O)CCN2CCN(c3ccc([N+](=O)[O-])cc3)CC2)cc1`, the Activity in the series with Mus musculus [9] is recorded as above 40%; with Mus musculus [10], “<= 30%”; in the series on Mus musculus [11] it was below 10%; in the series with Mus musculus [12], “<= 10%”.

For the compound `COc1ccc(C(=O)CCN2CCN(c3ccc(Cl)cc3)CC2)cc1`, the Activity in the series on Trypanosoma cruzi [13] is 78%; with Trypanosoma cruzi [14], 78%; in the series with Mus musculus [15] it was “<= 10%”.

For `COc1ccc(C(=O)CCN2CCN(c3ccc(F)cc3)CC2)cc1`, the Activity entry in the series with Mus musculus [16] and in the series on Mus musculus [17] was “<= 10%” throughout.
